Laboratory results taken from ChEMBL document CHEMBL1667804, “Design and synthesis of caffeoyl-anilides as portmanteau inhibitors of HIV-1 integrase and CCR5” (Bioorg Med Chem, 2011).
The source made the active and inactive calls. The rule behind the calls is not given here.

What was measured:
[1] = molecular target: Human immunodeficiency virus type 1 integrase (Human immunodeficiency virus 1) (UniProt Q7ZJM1); experiment: Inhibition of full-length recombinant HIV1 integrase at 20 ug/ml
Summary of the method: (§1)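 Kit ELISA-type strand-transfer assay. Biotin end-labelled double-stranded HIV-1 LTR U5 donor oligo bound on streptavidin plates, then full-length recombinant HIV-1 integrase loaded. Compound added, followed by a 3′-end-modified double-stranded target oligo. Screened at 20 µg/mL, IC50 determined in µg/mL and converted to molar. Sodium azide positive control.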

[2] = system: Human immunodeficiency virus 1; experiment: Antiviral activity against HIV1 NL4.3 infected in human CEM-GFP T cells assessed as inhibition of p24 antigen production at highest non cytotoxic concentration after 7 days by ELISA; assay type: functional, CCRF-CEM
Summary of the method: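 HIV-1 NL4.3 infection of CEM-GFP cells at MOI 0.05, with compound at the highest noncytotoxic concentration (95% viability in MTT) for 7 days. p24 in day-7 supernatant measured by capture ELISA. Reported as % decrease versus untreated infected cells. Preliminary screen by GFP microfluorometry.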

[3] = system: Human immunodeficiency virus 1; experiment: Antiviral activity against HIV1 NL4.3 infected in human CEM-GFP T cells assessed as inhibition of p24 antigen production after 7 days by ELISA; assay type: functional, organism-based; conditions: Human immunodeficiency virus 1, NL4.3, CCRF-CEM, 168 h
Summary of the method: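 CEM-GFP cells infected with HIV-1 NL4.3 at MOI 0.05, then cultured with compound for up to 7 days after infection. Day-7 supernatant p24 measured by antigen-capture ELISA. EC50 is the concentration giving 50% inhibition of virus production against untreated infected cells (n = 3). AZT positive control.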

[4] = Cytotoxicity against human CEM-GFP cells after 48 hrs by MTT assay; assay type: cell-based, CCRF-CEM
Summary of the method: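 MTT assay in CEM-GFP cells (2 × 10^4/well), 48 h exposure over a range of concentrations, with untreated and vehicle controls. Formazan dissolved and read at 540 nm. CC50 is the concentration giving 50% cytotoxicity in uninfected cells (n = 3).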

[5] = Therapeutic index, ratio of CC50 for human CEM-GFP cells to EC50 for HIV1 NL4.3; assay type: cell-based; conditions: read-out: Ratio CC50/EC50
[6] = molecular target: Human immunodeficiency virus type 1 integrase (Human immunodeficiency virus 1, UniProt Q7ZJM1); experiment: Inhibition of full-length recombinant HIV1 integrase; summary of the method: as §1
Chain of Human immunodeficiency virus type 1 integrase (Q7ZJM1 whole entry): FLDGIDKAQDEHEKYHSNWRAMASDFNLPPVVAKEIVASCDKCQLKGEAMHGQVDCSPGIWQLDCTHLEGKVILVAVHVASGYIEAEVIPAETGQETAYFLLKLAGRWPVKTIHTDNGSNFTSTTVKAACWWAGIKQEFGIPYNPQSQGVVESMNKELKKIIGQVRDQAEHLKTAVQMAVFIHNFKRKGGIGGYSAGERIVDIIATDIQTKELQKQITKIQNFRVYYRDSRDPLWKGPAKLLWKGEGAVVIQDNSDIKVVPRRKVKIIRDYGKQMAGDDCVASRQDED

[7] = system: Human immunodeficiency virus 1; experiment: Antiviral activity against R5 tropic HIV1 IndieC infected in human TZM-bl cells expressing CD4, CCR5 and CXCR4 assessed as inhibition of virus entry at highest non cytotoxic concentration after 48 hrs by luciferase assay; assay type: functional
Summary of the method: (§2)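 TZM-bl cells (10^4/well) seeded and left overnight at 37 °C. Compound added in DMEM/10% FBS for 1 h, then cells washed and infected for 4 h with IndieC (R5) or IIIB (X4).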

[8] = system: Human immunodeficiency virus 1; experiment: Antiviral activity against X4 tropic HIV1 3B infected in human TZM-bl cells expressing CD4, CCR5 and CXCR4 assessed as inhibition of virus entry at highest non cytotoxic concentration after 48 hrs by luciferase assay; assay type: functional; summary of the method: as §2
[9] = molecular target: Human immunodeficiency virus type 1 reverse transcriptase (Human immunodeficiency virus 1) (UniProt Q72547); experiment: Inhibition of HIV1 reverse transcriptase
[10] = Cytotoxicity against human CEM-GFP cells assessed as highest non cytotoxic concentration after 48 hrs by MTT assay; assay type: cell-based, CCRF-CEM; conditions: read-out: MNCC
Summary of the method: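 Viability by MTT in CEM-GFP cells after 48 h, absorbance at 540 nm. Viability first measured at three concentrations, then further dilutions made to find the concentration giving 95% viability.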

[11] = molecular target: Human immunodeficiency virus type 1 integrase (Human immunodeficiency virus 1) (UniProt Q7ZJM1); conditions: 5 ug/ml

Chain of Human immunodeficiency virus type 1 integrase (Human immunodeficiency virus 1) (Q7ZJM1 as listed by the source): as the sequence (Q7ZJM1 whole entry) above

inhibition [1] | EC50 [3] | IC50 [6] | Activity [9] | SMILES | inhibition (INH) [2] | CC50 at 48 h [4] | selectivity ratio [5] | inhibition (INH) [7] | inhibition (INH) [8] | MNTC at 48 h [10] | inhibition [11]
74% | 1.6 µM | 28.5 µM | inactive | O=C(/C=C/c1ccc(O)c(O)c1)c1ccc(NC(=O)c2ccc(F)c(F)c2)cc1 | 77.6% | 15.7 µM | 9.8 | 71.5% | 0% | 2500 nM | 
66.8% | 1.9 µM | 25.2 µM | inactive | COc1ccc(C(=O)Nc2ccc(C(=O)/C=C/c3ccc(O)c(O)c3)cc2)cc1 | 92.4% | 32.3 µM | 17.4 | 55.8% | 0% | 6400 nM | 
 |  |  | inactive | O=C(/C=C/c1ccc(O)c(O)c1)c1ccc(NC(=O)c2ccc3ccccc3c2)cc1 | 0% |  |  |  |  | 2400 nM | 
67.7% | 4.2 µM | 36.8 µM | inactive | O=C(/C=C/c1ccc(O)c(O)c1)c1ccc(NC(=O)C23C[C@H]4C[C@@H](C2)C[C@@H](C3)C4)cc1 | 86.1% | 13.5 µM | 3.2 | 59.6% | 0% | 6000 nM | 
 |  |  | inactive | CC(C)CC(=O)Nc1ccc(C(=O)/C=C/c2ccc(O)c(O)c2)cc1 | 0% |  |  |  |  | 1400 nM | 
56% | 1.6 µM | 50.2 µM | inactive | O=C(/C=C/c1ccc(O)c(O)c1)c1ccc(NC(=O)c2ccccc2)cc1 | 73% | 20.3 µM | 13 | 58.6% | 27.8% | 2800 nM | 
 |  |  | inactive | O=C(/C=C/c1ccc(O)c(O)c1)c1ccc(NC(=O)c2cccs2)cc1 | 0% |  |  |  |  | 2700 nM | 
 |  |  | inactive | CC(C)C(=O)Nc1ccc(C(=O)/C=C/c2ccc(O)c(O)c2)cc1 | 0% |  |  |  |  | 1500 nM | 
 |  |  | inactive | O=C(/C=C/c1ccc(O)c(O)c1)c1ccc(NC(=O)c2ccco2)cc1 | 24.2% |  |  |  |  | 2900 nM | 
 |  |  | inactive | CC(=O)Nc1ccc(C(=O)/C=C/c2ccc(O)c(O)c2)cc1 | 0% |  |  |  |  | 1700 nM | 
66.5% | 0.9 µM | 44.6 µM | inactive | O=C(Cc1cccs1)Nc1ccc(C(=O)/C=C/c2ccc(O)c(O)c2)cc1 | 71.6% | 51.4 µM | 59.1 | 52.9% | 0% | 2600 nM | 
 |  |  | inactive | O=C(/C=C/c1ccc(O)c(O)c1)c1ccc(NC(=O)c2ccc(C(F)(F)F)cc2F)cc1 | 10.9% |  |  |  |  | 2200 nM | 
 |  |  | inactive | O=C(/C=C/c1ccc(O)c(O)c1)c1ccc(NC(=O)c2ccc(F)cc2F)cc1 | 16% |  |  |  |  | 6300 nM | 
 |  |  | inactive | Nc1ccc(C(=O)/C=C/c2ccc(O)c(O)c2)cc1 | 0% |  |  |  |  | 3900 nM | 

SMILES | inhibition [1] | EC50 [3] | IC50 [6] | Activity [9] | inhibition (INH) [2] | CC50 at 48 h [4] | selectivity ratio [5] | inhibition (INH) [7] | inhibition (INH) [8] | MNTC at 48 h [10] | inhibition [11]
Cc1cn([C@H]2C[C@H](N=[N+]=[N-])[C@@H](CO)O2)c(=O)[nH]c1=O [ZIDOVUDINE] |  | 1.1 µM |  | inactive | 89.8% | 24.1 µM |  |  |  | 5000 nM | 
[N-]=[N+]=[N-] [SODIUM AZIDE] |  |  | 1.2 µM | inactive |  |  |  |  |  |  | 98.8%
